Calls of active or inactive are those of the source. The rule behind the calls is not given here.
Experiments:
[1] = Inhibition of beta-lactamase VIM2 (unknown origin) expressed in Escherichia coli BL21(DE3) using imipenem as substrate by measuring substrate hydrolysis at 100 uM by spectrophotometric analysis
In short: (§1)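 Purified enzyme (overproduced in E. coli BL21(DE3), pET-9a; ion-exchange and gel filtration), 1-70 nM final. Reporter substrate 150 μM imipenem, read at 300 nm, 30 °C, 50 mM HEPES pH 7.5. Single-point screen at 100 or 200 μM; Ki from v0/vi vs [I] (0.5–1,000 μM final) assuming competitive inhibition, or Dixon plot. Triplicate.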

[2] = Inhibition of beta-lactamase IMP-1 (unknown origin) expressed in Escherichia coli BL21(DE3) using imipenem as substrate by measuring substrate hydrolysis at 100 uM by spectrophotometric analysis; in short: as §1
[3] = Inhibition of beta-lactamase NDM1 (unknown origin) expressed in Escherichia coli BL21(DE3) using cefotaxime/nitrocefin as substrate by measuring substrate hydrolysis at 100 uM by spectrophotometric analysis
[4] = Inhibition of beta-lactamase VIM2 (unknown origin) expressed in Escherichia coli BL21(DE3) using imipenem as substrate by measuring substrate hydrolysis at 200 uM by spectrophotometric analysis; in short: as §1
[5] = Inhibition of beta-lactamase L1 (unknown origin) expressed in Escherichia coli BL21(DE3) using nitrocefin as substrate by measuring substrate hydrolysis at 100 uM preincubated for 30 mins by spectrophotometric analysis
In short: (§2)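 Enzyme 0.2–0.8 nM in 25 mM HEPES pH 7.5 with 50 μM ZnCl2 final, pre-incubated 30 min at 21 °C with inhibitor (100 μM screen). Nitrocefin 100 μM final, read at 482 nm, 30 °C. Residual activity vs three uninhibited samples; Ki (1–100 μM inhibitor) from Hanes linearization, competitive model. Triplicate.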

[6] = Inhibition of beta-lactamase L1 (unknown origin) expressed in Escherichia coli BL21(DE3) using nitrocefin as substrate by measuring substrate hydrolysis at 200 uM preincubated for 30 mins by spectrophotometric analysis
[7] = Inhibition of beta-lactamase IMP-1 (unknown origin) expressed in Escherichia coli BL21(DE3) using imipenem as substrate by measuring substrate hydrolysis at 200 uM by spectrophotometric analysis; in short: as §1
[8] = Inhibition of beta-lactamase VIM4 (unknown origin) expressed in Escherichia coli BL21(DE3) using imipenem as substrate by measuring substrate hydrolysis by spectrophotometric analysis; in short: as §1
[9] = Inhibition of beta-lactamase NDM1 (unknown origin) expressed in Escherichia coli BL21(DE3) using cefotaxime/nitrocefin as substrate by measuring substrate hydrolysis at 200 uM by spectrophotometric analysis
[10] = Inhibition of beta-lactamase VIM4 (unknown origin) expressed in Escherichia coli BL21(DE3) using imipenem as substrate by measuring substrate hydrolysis at 100 uM by spectrophotometric analysis; in short: as §1
[11] = Inhibition of beta-lactamase CphA (unknown origin) expressed in Escherichia coli BL21(DE3) using imipenem as substrate by measuring substrate hydrolysis at 100 uM by spectrophotometric analysis
In short: (§3)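 Enzyme 0.2–0.8 nM in 15 mM cacodylate pH 6.5, no added zinc, pre-incubated 30 min at 21 °C with inhibitor (100 μM screen). Imipenem substrate added from 10 mM stock; hydrolysis at 300 nm, 30 °C. Residual activity vs three uninhibited samples; Ki (1–100 μM inhibitor) by Hanes linearization, competitive model. Triplicate.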

[12] = Inhibition of beta-lactamase L1 (unknown origin) expressed in Escherichia coli BL21(DE3) using nitrocefin as substrate by measuring substrate hydrolysis preincubated for 30 mins by spectrophotometric analysis; in short: as §2
[13] = Inhibition of beta-lactamase NDM1 (unknown origin) expressed in Escherichia coli BL21(DE3) using cefotaxime/nitrocefin as substrate by measuring substrate hydrolysis by spectrophotometric analysis
In short: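 His-tagged enzyme from E. coli BL21(DE3) pET-15b, affinity-purified, 1-70 nM final. Reporter substrate 120 μM cefotaxime (260 nm) or 100 μM nitrocefin (482 nm), 30 °C, 50 mM HEPES pH 7.5. Inhibitor 0.5–1,000 μM final; competitive Ki from v0/vi vs [I] slope or Dixon plot. Triplicate.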

[14] = Inhibition of beta-lactamase VIM2 (unknown origin) expressed in Escherichia coli BL21(DE3) using imipenem as substrate by measuring substrate hydrolysis by spectrophotometric analysis; in short: as §1
[15] = Inhibition of beta-lactamase CphA (unknown origin) expressed in Escherichia coli BL21(DE3) using imipenem as substrate by measuring substrate hydrolysis by spectrophotometric analysis; in short: as §3
[16] = Inhibition of beta-lactamase VIM-4 (unknown origin) expressed in Escherichia coli LZ2310 assessed as potentiation of ampicillin antibacterial activity by measuring ampicillin induced diameter of inhibition zone at 40 uM incubated for 18 hrs by disk diffusion method (reference value: 6 mm)
In short: (§4)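 Efflux-deficient E. coli LZ2310 (NorE, MdfA, AcrA knocked out) carrying pLB-II with the cloned MBL gene. Mueller-Hinton, CLSI disk diffusion; antibiotic disks (30 µg cefoxitin for VIM-2, 10 µg ampicillin for VIM-4, 30 µg ceftazidime for NDM-1/IMP-1) loaded with inhibitor in DMSO (≤15 µL). Zone diameter after 18 h, 35 ± 1 °C; DMSO and 220 µg EDTA controls. Triplicate.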

[17] = Inhibition of beta-lactamase VIM-2 (unknown origin) expressed in Escherichia coli LZ2310 assessed as potentiation of cefoxitin antibacterial activity by measuring cefoxitin induced diameter of inhibition zone at 40 uM incubated for 18 hrs by disk diffusion method (reference value: 14 mm); in short: as §4

Compound | inhibition [1] | inhibition [2] | inhibition [3] | inhibition [4] | inhibition [5] | inhibition [6] | inhibition [7] | inhibition [9] | inhibition [10] [%] | inhibition [11] [%] | inhibition zone (IZ) [16] [mm] | inhibition zone (IZ) [17] [mm] | Ki [8] [µM] | Ki [12] [µM] | Ki [13] [µM] | Ki [14] [µM] | Ki [15] [µM]
Cc1ccccc1-c1n[nH]c(=S)n1/N=C/c1ccccc1C#N | inactive | – | – | inactive | inactive | inactive | 50% | 60% | – | – | – | – | 6.5 | – | – | – | –
Oc1ccc(/C=N/n2c(Cc3ccc4ccccc4c3)n[nH]c2=S)c(O)c1 | inactive | 64% | inactive | inactive | inactive | inactive | – | inactive | 30 | – | – | – | – | – | – | – | –
Oc1ccc(/C=N/n2c(-c3cccc(Cl)c3)n[nH]c2=S)c(O)c1 | – | 66% | – | – | 30% | – | – | 50% | – | 35 | – | – | 3 | – | – | – | –
Oc1ccc(/C=N/n2c(-c3cc(O)ccc3O)n[nH]c2=S)c(O)c1 | inactive | 50% | inactive | inactive | – | – | – | inactive | – | – | – | – | 3 | 15 | – | – | 5
O=C(O)c1cccc(-c2cccc(/C=N/n3c(-c4ccc5ccccc5c4)n[nH]c3=S)c2)c1 | 30% | inactive | – | – | 45% | – | inactive | 50% | – | – | – | – | 2.8 | – | – | – | –
Cc1ccccc1-c1n[nH]c(=S)n1/N=C/c1ccc([N+](=O)[O-])cc1 | inactive | 43% | inactive | inactive | 56% | – | – | inactive | – | 59 | 6 | – | 1.4 | – | – | – | –
Cc1ccccc1-c1n[nH]c(=S)n1/N=C/c1cc(O)ccc1[N+](=O)[O-] | inactive | 47% | inactive | inactive | – | – | – | inactive | 32 | – | – | – | – | 16 | – | – | 9
Cc1ccccc1-c1n[nH]c(=S)n1/N=C/c1ccc(O)cc1 | inactive | 37% | inactive | inactive | 43% | – | – | inactive | – | 35 | – | – | 1.3 | – | – | – | –
Cc1ccccc1-c1n[nH]c(=S)n1/N=C/c1ccccc1 | – | 34% | 32% | – | inactive | inactive | – | – | – | – | – | – | 20 | – | – | 20 | 70
Oc1ccc(/C=N/n2c(-c3cc(Cl)cc(Cl)c3)n[nH]c2=S)c(O)c1 | – | 55% | 50% | – | 40% | – | – | – | – | – | – | 14 | 4 | – | – | 3.8 | –
Oc1ccc(/C=N/n2c(-c3ccc4ccccc4c3)n[nH]c2=S)c(O)c1 | – | inactive | inactive | – | inactive | inactive | inactive | inactive | 55 | – | – | – | – | – | – | – | –
Oc1ccc(/C=N/n2c(-c3ccccc3)n[nH]c2=S)c(O)c1 | – | 54% | – | – | 46% | – | – | – | – | – | 6 | 14 | 1.7 | – | – | – | 26
Oc1ccc(/C=N/n2c(-c3cc4ccccc4[nH]3)n[nH]c2=S)c(O)c1 | inactive | inactive | inactive | inactive | inactive | inactive | inactive | inactive | 55 | – | – | – | – | – | – | – | –
Oc1ccc(/C=N/n2c(CCc3ccccc3)n[nH]c2=S)c(O)c1 | – | 45% | – | – | 51% | – | – | – | 54 | – | – | 14 | – | – | 168 | 9 | 6

The next lines start with results.

inhibition [1] | inhibition [2] | inhibition [3] | inhibition [4] | inhibition [5] | inhibition [6] | inhibition [7] | inhibition [9] | inhibition [10] [%] | inhibition [11] [%] | inhibition zone (IZ) [16] [mm] | inhibition zone (IZ) [17] [mm] | Compound | Ki [8] [µM] | Ki [12] [µM] | Ki [13] [µM] | Ki [14] [µM] | Ki [15] [µM]
inactive | inactive | 45% | inactive | inactive | inactive | inactive | – | – | – | – | – | S=c1[nH]nc(-c2ccccc2-c2ccccc2)n1/N=C/c1ccc(OCc2ccccc2)cc1 | – | – | – | – | –
– | 35% | – | – | – | – | – | – | 53 | 56 | – | – | O=C(O)c1ccccc1/C=N/n1c(-c2cccc3ccccc23)n[nH]c1=S | – | 1.1 | 76 | 14.5 | –
inactive | inactive | 32% | inactive | inactive | inactive | inactive | – | 49 | – | – | – | O=C(O)c1ccccc1/C=N/n1c(-c2ccccc2-c2ccccc2)n[nH]c1=S | – | – | – | – | –
inactive | inactive | – | inactive | – | – | inactive | 60% | – | – | – | – | O=C(O)c1ccccc1/C=N/n1c(-c2ccc3ccccc3c2O)n[nH]c1=S | 2 | 0.5 | – | – | –
inactive | inactive | inactive | inactive | inactive | inactive | inactive | inactive | 50 | – | – | – | Oc1ccc(/C=N/n2c(C(c3ccccc3)c3ccccc3)n[nH]c2=S)c(O)c1 | – | – | – | – | –
45% | inactive | 65% | – | inactive | inactive | inactive | – | 65 | – | – | – | Oc1ccc(/C=N/n2c(-c3cccc(-c4ccccc4)c3)n[nH]c2=S)c(O)c1 | – | – | – | – | –
– | 48% | – | – | 59% | – | – | 60% | 57 | 51 | – | 14 | O=C(O)c1ccccc1/C=N/n1c(Cc2ccccc2)n[nH]c1=S | – | – | – | 3.2 | –
35% | inactive | inactive | – | – | – | inactive | inactive | – | – | – | – | O=C(O)c1ccccc1/C=N/n1c(-c2cccc(Br)c2)n[nH]c1=S | 2 | 3 | – | – | –
inactive | inactive | – | inactive | 40% | – | inactive | – | 51 | – | – | – | O=C(O)c1ccccc1/C=N/n1c(-c2cccc(F)c2)n[nH]c1=S | – | – | – | – | –

— ChEMBL document CHEMBL4706580, “4-Amino-1,2,4-triazole-3-thione-derived Schiff bases as metallo-β-lactamase inhibitors” (Eur J Med Chem, 2020)
